Activity calls are given as the source filed them. The calls are words filed in the database; no cut-off is given here.
Key:
Trypanosoma cruzi [1] = assay: Antitrypanosomal activity against bloodstream forms of Trypanosoma cruzi Columbian after 24 hrs by light microscopy in presence of 50% mouse blood; format: functional, organism-based
How it was run: (§1)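 Bloodstream trypomastigotes kept at 4°C for 24 h in freshly isolated 50% mouse blood with serial dilutions (up to 32 μM). Motile live parasites counted in a Neubauer chamber by light microscopy; IC50 calculated as concentration reducing parasite number by 50%.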

Trypanosoma cruzi [2] = assay: Antitrypanosomal activity against Trypanosoma cruzi Y bloodstream forms infected in Swiss-Webster mouse assessed as decrease in parasitemia at 100 mg/kg/day, ip administered 8 days postinfection measured on day 120; format: functional; details: route intraperitoneal
How it was run: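 Male Swiss mice infected i.p. with 10^4 Y strain bloodstream forms. Given 0.2 ml i.p. at 5 and 8 dpi, or daily for 10 days from 5 dpi; reference drug given by gavage. Parasitemia measured by the Pizzi-Brener method, cumulative mortality checked daily to 120 dpi, n ≥ 6 per group.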

[3] = Toxicity in […] mouse assessed as mortality at cumulative dose of 100 mg/kg, ip measured after 48 hrs; format: organism-based; parameters: dose 100 mg/kg, route intraperitoneal; details: in vivo, read-out: Activity
How it was run: (§2)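 Uninfected 8–10-week-old female and male Swiss Webster and C3H/He (H-2k) mice injected i.p. on day 1 every 2 h with escalating doses: 5, 15, 30, 50 and 100 mg/kg (cumulative 20, 50, 100, 200 mg/kg). Toxic and subtoxic signs inspected on days 2–3 per OECD guidelines; tolerated dose set at 48 h.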

Trypanosoma cruzi [4] = assay: Antitrypanosomal activity against Trypanosoma cruzi Y infected in Swiss-Webster mouse assessed as decrease in parasite-induced weight loss at 100 mg/kg/day, ip administered 5 days post-infection for 10 consecutive days measured on day 120; format: functional, organism-based
How it was run: (§3)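 Body weight of infected, treated mice followed from 0 to 120 dpi.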

Trypanosoma cruzi [5] = assay: Antitrypanosomal activity against Trypanosoma cruzi 960 epimastigotes after 24 hrs by light microscopy; format: functional, organism-based; details: Trypanosoma cruzi, 960, 24 h
How it was run: (§4)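 Epimastigotes from 5-day exponential cultures, 5 × 10^6 parasites/ml in LIT medium, incubated at 28°C up to 96 h with DB766 0 to 32 μM or Bz 0 to 250 μM. Counted daily in a Neubauer chamber. IC50 averaged from at least three determinations in duplicate.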

Trypanosoma cruzi [6] = assay: Antitrypanosomal activity against Trypanosoma cruzi 762 epimastigotes after 24 hrs by light microscopy; format: functional, organism-based; details: Trypanosoma cruzi, 762, 24 h; how it was run: as §4
Trypanosoma cruzi [7] = assay: Antitrypanosomal activity against Trypanosoma cruzi Columbian bloodstream forms infected in C3H mouse assessed as decrease in parasite load at 50 mg/kg/day, ip administered 21 days postinfection measured on day 45; format: functional, organism-based
How it was run: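 C3H/He mice infected i.p. with 10^2 Colombian strain bloodstream forms. Treatment started at parasitemia onset (21 dpi) with daily doses for 10 treatments, 0.1 ml i.p. Parasitemia measured by the Pizzi-Brener method; n ≥ 6 parasitemic mice per group.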

Trypanosoma cruzi [8] = assay: Antitrypanosomal activity against bloodstream forms of Trypanosoma cruzi Y infected in Swiss mouse cardiomyocytes assessed as parasite crista dilation at 10 ug/ml after 2 hrs by transmission electron microscopy; format: functional, organism-based
How it was run: (§5)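 Y-strain bloodstream trypomastigotes treated 2 to 24 h at 37°C. Fixed 60 min at 4°C in 2.5% glutaraldehyde in 0.1 M cacodylate, pH 7.2. Postfixed 1 h at 4°C in 1% OsO4 with 0.8% potassium ferricyanide. Acetone-dehydrated, Epon-embedded, sections stained with uranyl acetate and lead citrate, ultrastructure examined by TEM.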

Trypanosoma cruzi [9] = assay: Antitrypanosomal activity against bloodstream forms of Trypanosoma cruzi YuYu after 24 hrs by light microscopy in presence of 50% mouse blood; format: functional, organism-based; how it was run: as §1
Mus musculus [10] = assay: Toxicity in female Swiss-Webster mouse assessed as mortality at cumulative dose of 200 mg/kg, ip measured after 48 hrs; format: organism-based; parameters: dose 200 mg/kg, route intraperitoneal; details: in vivo; how it was run: as §2
Mus musculus [11] = assay: Toxicity in […](H-2k) mouse assessed as effect on GPT level at 100 mg/kg/day, po; format: organism-based; parameters: route oral; details: in vivo
Trypanosoma cruzi [12] = assay: Antitrypanosomal activity against Trypanosoma cruzi Columbian bloodstream forms infected in C3H mouse assessed as decrease in cardiac parasite load at 100 mg/kg/day, ip administered 5 days postinfection for 10 consecutive days measured after 43 days; format: functional; parameters: scale not given: the % may be the effect or the level left; details: route intraperitoneal
How it was run: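 Male C3H/He mice infected i.p. with 5 × 10^3 Colombian strain bloodstream forms, given 100 mg/kg/day i.p. daily for 10 days. At 43 dpi, H&E-stained 3 μm heart sections scored for amastigote nests and infiltrates (>10 mononuclear cells) over at least 100 fields. Three sections each from at least three mice.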

Trypanosoma cruzi [13] = assay: Antitrypanosomal activity against Trypanosoma cruzi Columbian bloodstream forms infected in C3H mouse assessed as decrease in parasite load at 25 mg/kg/day, ip administered 5 days postinfection for 10 consecutive days measured after 120 days; format: functional, organism-based
Trypanosoma cruzi [14] = assay: Antitrypanosomal activity against Trypanosoma cruzi RBVIII epimastigotes after 24 hrs by light microscopy; format: functional, organism-based; how it was run: as §4
Trypanosoma cruzi [15] = assay: Antitrypanosomal activity against Trypanosoma cruzi Columbian bloodstream forms infected in C3H mouse assessed as decrease in parasite load in 25 mg/kg/day, po administered 5 days postinfection for 10 consecutive days measured after 120 days; format: functional, organism-based
Trypanosoma cruzi [16] = assay: Antitrypanosomal activity against Trypanosoma cruzi Columbian bloodstream forms infected in C3H mouse assessed as decrease in parasite load at 100 mg/kg/day, ip administered 5 days postinfection for 10 consecutive days measured after 41days post infection; format: functional, organism-based
How it was run: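 C3H/He mice infected i.p. with 10^3 or 5 × 10^3 Colombian strain bloodstream forms. Treated daily for 10 days with 0.1 ml i.p. or by gavage, reference drug given by gavage. Parasitemia measured by the Pizzi-Brener method; n ≥ 6 parasitemic mice per group.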

Trypanosoma cruzi [17] = assay: Antitrypanosomal activity against Trypanosoma cruzi Y bloodstream forms infected in Swiss-Webster mouse assessed as reduction in parasite-induced weight loss in mouse at 50 mg/kg/day, ip administered 5 days postinfection for 10 consecutive days measured on day 120; format: functional, organism-based; how it was run: as §3
Trypanosoma cruzi [18] = assay: Antitrypanosomal activity against Trypanosoma cruzi Y bloodstream forms infected in Swiss mouse cardiomyocytes assessed as parasite crista dilation at 10 ug/ml after 24 hrs by transmission electron microscopy; format: functional, organism-based
Trypanosoma cruzi [19] = assay: Antitrypanosomal activity against Trypanosoma cruzi 956 epimastigotes after 24 hrs by light microscopy; format: functional, organism-based; details: Trypanosoma cruzi, 956, 24 h; how it was run: as §4
Trypanosoma cruzi [20] = assay: Antitrypanosomal activity against bloodstream forms of Trypanosoma cruzi Y infected in Swiss mouse cardiomyocytes assessed as parasite mitochondrial swelling at 10 ug/ml after 24 hrs by transmission electron microscopy; format: functional, organism-based; how it was run: as §5
Mus musculus [21] = assay: Toxicity in […](H-2k) mouse assessed as mortality at cumulative dose of 200 mg/kg, ip measured after 48 hrs; format: organism-based; parameters: dose 200 mg/kg, route intraperitoneal; details: in vivo; how it was run: as §2
Trypanosoma cruzi [22] = assay: Antitrypanosomal activity against Trypanosoma cruzi Y bloodstream forms infected in Swiss-Webster mouse assessed as decrease in parasite load at 50 mg/kg/day, ip administered 5 days postinfection for 10 consecutive days measured after 8 days; format: functional; parameters: scale not given: the % may be the effect or the level left; details: route intraperitoneal
How it was run: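 Eight-week-old male Swiss mice infected i.p. with 10^4 Y-strain bloodstream trypomastigotes; parasitemia-positive mice only (n ≥ 6). Dosing i.p. (0.2 ml) daily for 10 consecutive days from parasitemia onset (5 dpi). Parasitemia at the 8 dpi peak counted by Pizzi-Brener method; reduction relative to infected untreated group.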

`CC(C)Oc1cc(NC(=N)c2ccccn2)ccc1-c1ccc(-c2ccc(NC(=N)c3ccccn3)cc2OC(C)C)o1` gave an IC50 (Trypanosoma cruzi [1]) of 1000 nM, an inhibition in vivo at 100 mg/kg/day (Trypanosoma cruzi [2]) of over 99% and a mortality at 48 h [3] of 80%. The Activity (Trypanosoma cruzi [4]) was “inactive”, the IC50 (Trypanosoma cruzi [5]) was 90 nM and the IC90 (Trypanosoma cruzi [5]) was 280 nM. The IC50 (Trypanosoma cruzi [6]) was 60 nM, the IC90 (Trypanosoma cruzi [6]) was 180 nM and the Activity (Trypanosoma cruzi [7]) was “inactive”. For the same compound, the Activity (Trypanosoma cruzi [8]) was “Active”, the IC50 (Trypanosoma cruzi [9]) was 820 nM and the Activity (Mus musculus [10]) was “Non-toxic”. For the same compound, the Activity (Mus musculus [11]) was “Non-toxic”, the Activity (Trypanosoma cruzi [12]) was 95% and the Activity (Trypanosoma cruzi [13]) was “Active”. For the same compound, the IC50 (Trypanosoma cruzi [14]) was 180 nM, the IC90 (Trypanosoma cruzi [14]) was 440 nM and the Activity (Trypanosoma cruzi [15]) was “inactive”. For the same compound, the Activity (Trypanosoma cruzi [16]) was “Active”, the Activity (Trypanosoma cruzi [17]) was “inactive” and the Activity (Trypanosoma cruzi [18]) was “Active”. The IC50 (Trypanosoma cruzi [19]) was 160 nM, the IC90 (Trypanosoma cruzi [19]) was 320 nM and the Activity (Trypanosoma cruzi [20]) was “Active”. For the same compound, the Activity (Mus musculus [21]) was “Non-toxic” and the Activity (Trypanosoma cruzi [22]) was 98%.

Source: ChEMBL document CHEMBL1649306, “Arylimidamide DB766, a potential chemotherapeutic candidate for Chagas' disease treatment” (Antimicrob Agents Chemother, 2010)
